In the RNAGym collection of RNA variant scans (doi:10.1038/nmeth.2970) one finds Kd data, which are given here for 39 variants.

The chains are these.
B1: NELF-E aptamer (parent)
chain: CCCAACGACUGCCGAGCGAGAUUACGCUUGAGCGCCCCACUGAGGAUGCCCACGGGCGAUUGGGGCACGG

Usually Kd stands for a measure of binding affinity in units of concentration.

Variants of B1 are the subject of this data set. Nature of the data set: HiTS-RAP. The following applies: with NELF-E (Drosophila). The method, boiled down:
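Aptamer DNA templates bearing a T7 promoter and a ter site were sequenced on an Illumina GAIIx flowcell. T7 RNA polymerase then transcribed them in situ, and GST-Tus halted transcription over 30 minutes at 37°C. After a 30-minute room-temperature equilibration with NELF-E-mOrange at 0.064 to 1000 nM in HEPES binding buffer, clusters were imaged, using only the first binding curve. Intensities normalised to sequencing intensity were averaged per sequence and fitted with weighted Hill fits to give Kd, retaining only fits whose variance stayed under 1,000,000.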
CCCAAUGACUGCCGAGCGAGAUUACGCUUGAGCGCCCCACUGAGGAUGCCCUCGGGCGAUUGGGGCACGG [C6U A52U]: the Kd was 23.1 nM.
Under CCCAAGGACUGCCGAGCGAGAUUACGCUCGAGCGCCCCACUGAGGAUGCCCACGGGCGAUUGGGGCACGG [C6G U29C] stands 4.69 nM.
Under CCCAAGGACUGCCGAGCGAGAUUACGCUAGAGCGCCCCACUGAGGAUGCCCACGGGCGAUUGGGGCACGG [C6G U29A] stands 5.51 nM; under CCCAAGGACUGCCGAGCGAGAUUACGCUGGAGCGCCCCACUGAGGAUGCCCACGGGCGAUUGGGGCACGG [C6G U29G], 4.97 nM.
The figure for CCCAAUGACUGCCGAGUGAGAUUACGCUUGAGCGCCCCACUGAGGAUGCCCACGGGCGAUUGGGGCACGG [C6U C17U] is 6.39 nM.
With CCCAAUGACUGCCGAGGGAGAUUACGCUUGAGCGCCCCACUGAGGAUGCCCACGGGCGAUUGGGGCACGG [C6U C17G], the dissociation constant Kd is 6.11 nM.
Under CCCAACAACUGCCGAGCGUGAUUACGCUUGAGCGCCCCACUGAGGAUGCCCACGGGCGAUUGGGGCACGG [G7A A19U] stands 8.57 nM; under CCCAAUGACUGCCGAGCGAGAUUACGCUUGAGCGCCCCACUGAGGAUGCCCACGGGCGGUUGGGGCACGG [C6U A59G], 69.1 nM.
Under CCCAAUGACUGCCGAGCGAGAUUACGCUUGAGCGCCCCACAGAGGAUGCCCACGGGCGAUUGGGGCACGG [C6U U41A] stands 82.3 nM; under CCCAAUGACUGCCGAGCGAGAUUACGCUUGAGCGCCCCACCGAGGAUGCCCACGGGCGAUUGGGGCACGG [C6U U41C], 81.8 nM.
On to CCCAAUGACUGCCGAGCGAGAUUACGCUUGAGCGCCCCACGGAGGAUGCCCACGGGCGAUUGGGGCACGG [C6U U41G], for which the Kd amounted to 5.16 nM.
CCCAACAACUGCCGAGCGAGAUUGCGCUUGAGCGCCCCACUGAGGAUGCCCACGGGCGAUUGGGGCACGG [G7A A24G]: the Kd is 6.73 nM.
Under CCCAAUGACUGCCGAGCGAGAUUACGCUUGAGCGCCCCACUGAGGAUGCCCACGAGCGAUUGGGGCACGG [C6U G55A] stands 7.75 nM; under CCCAAUGACGGCCGAGCGAGAUUACGCUUGAGCGCCCCACUGAGGAUGCCCACGGGCGAUUGGGGCACGG [C6U U10G], 5.57 nM; under CCCAAUGACUGCCGAGCGAGAGUACGCUUGAGCGCCCCACUGAGGAUGCCCACGGGCGAUUGGGGCACGG [C6U U22G], 5.57 nM.
The figure for CCCAAGGACUGCCGAGCGAGAUUACGCUUGAGCGCCCCACUGAGGAUGCCCACGGGCGAUUGGUGCACGG [C6G G64U] is 6.35 nM; for CCCAAGGACUGCCGAGCGAGAUUACGCUUGAGCGCCCCACUGAGGAUGCCCACGGGCGAUUGGCGCACGG [C6G G64C] it is 6.39 nM; for CCCAAUGACUGCCGAGCGAGAUUACACUUGAGCGCCCCACUGAGGAUGCCCACGGGCGAUUGGGGCACGG [C6U G26A] it is 4.04 nM.
For CCCAAUGACUGCCGAGCGAGAUUAGGCUUGAGCGCCCCACUGAGGAUGCCCACGGGCGAUUGGGGCACGG [C6U C25G], the Kd was 7.85 nM.
Under CCCAAUUACUGCCGAGCGAGAUUACGCUUGAGCGCCCCACUGAGGAUGCCCACGGGCGAUUGGGGCACGG [C6U G7U] stands 6.71 nM; under CCCAAUGACUGCCGAGCGAGGUUACGCUUGAGCGCCCCACUGAGGAUGCCCACGGGCGAUUGGGGCACGG [C6U A21G], 7.12 nM; under CCCAAUGACUGCCGAUCGAGAUUACGCUUGAGCGCCCCACUGAGGAUGCCCACGGGCGAUUGGGGCACGG [C6U G16U], 6.67 nM.
The figure for CCCAAUGACUGCCGAGCGAGAUUACGCUUGAGCGCCCCACUGAGGAUGCCCACGGGCGAUAGGGGCACGG [C6U U61A] is 38.1 nM; for CCCAAUGACUGCGGAGCGAGAUUACGCUUGAGCGCCCCACUGAGGAUGCCCACGGGCGAUUGGGGCACGG [C6U C13G] it is 5.6 nM.
For the variant CCCAAUGACUGCUGAGCGAGAUUACGCUUGAGCGCCCCACUGAGGAUGCCCACGGGCGAUUGGGGCACGG [C6U C13U], the Kd is 5.09 nM.
With CCCAAGGACUGCCGAGCGAGAUCACGCUUGAGCGCCCCACUGAGGAUGCCCACGGGCGAUUGGGGCACGG [C6G U23C], the Kd came out at 4.4 nM.
The figure for CCCAAGGACUGCCGAGCGAGAUGACGCUUGAGCGCCCCACUGAGGAUGCCCACGGGCGAUUGGGGCACGG [C6G U23G] is 4.81 nM; for CCCAAGGACUGCCGAGCGAGAUAACGCUUGAGCGCCCCACUGAGGAUGCCCACGGGCGAUUGGGGCACGG [C6G U23A] it is 5.12 nM.
For CCCAACAACUGCCGAGCGAGAUUACGCUUGAGCGCCCCACUGAGGAUGCCCACGGGCGAUUGGGGCACGG [G7A], the Kd was determined as 5.61 nM.
Under CCCAAUGGCUGCCGAGCGAGAUUACGCUUGAGCGCCCCACUGAGGAUGCCCACGGGCGAUUGGGGCACGG [C6U A8G] stands 6.02 nM; under CCCAAUGUCUGCCGAGCGAGAUUACGCUUGAGCGCCCCACUGAGGAUGCCCACGGGCGAUUGGGGCACGG [C6U A8U], 7.13 nM.
Take CCCAAGGACGGCCGAGCGAGAUUACGCUUGAGCGCCCCACUGAGGAUGCCCACGGGCGAUUGGGGCACGG [C6G U10G]: the Kd stood at 4.77 nM.
The figure for CCCAAGGACAGCCGAGCGAGAUUACGCUUGAGCGCCCCACUGAGGAUGCCCACGGGCGAUUGGGGCACGG [C6G U10A] is 5.16 nM.
Under CCCAAGGACCGCCGAGCGAGAUUACGCUUGAGCGCCCCACUGAGGAUGCCCACGGGCGAUUGGGGCACGG [C6G U10C] stands 5.34 nM; under CCCAAUGACUGGCGAGCGAGAUUACGCUUGAGCGCCCCACUGAGGAUGCCCACGGGCGAUUGGGGCACGG [C6U C12G], 5.7 nM.
Regarding CCCAAUGACUGUCGAGCGAGAUUACGCUUGAGCGCCCCACUGAGGAUGCCCACGGGCGAUUGGGGCACGG [C6U C12U], the Kd came out at 6.16 nM.
Under CCCAAUGACUGCCGUGCGAGAUUACGCUUGAGCGCCCCACUGAGGAUGCCCACGGGCGAUUGGGGCACGG [C6U A15U] stands 6.25 nM; under CCCAAUGACUGCCGAGCGAGAUUACGCUUGAGCGCCCCACUGAGGAUGCCCACAGGCGAUUGGGGCACGG [C6U G54A], 14.5 nM.
Under CCCAAUGACUGCCGAGCGAGAUUACGCUUGAGCACCCCACUGAGGAUGCCCACGGGCGAUUGGGGCACGG [C6U G34A] stands 6.54 nM.
